Assay outcomes (PubChem BioAssay)
Rows were chosen to be rich in hits. Some 2.9% of all compounds tested hit in one or more screens of this group.
Hck-Nef inh: blocks Nef-activated human Hck kinase; Recombinant Hck-YEEI plus Nef, Z-Lyte FRET kinase assay; hit rate 0.68% among 220,000; P08631; inhibition, % at 20 µM;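 active = Hck-Nef kinase inhibition above about 50%, limit read from the data; inactive = inhibition below that limit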;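 note: 0% = DMSO with Hck plus Nef and 100% = Hck alone without Nef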
Target sequence (P08631 whole entry, looked up): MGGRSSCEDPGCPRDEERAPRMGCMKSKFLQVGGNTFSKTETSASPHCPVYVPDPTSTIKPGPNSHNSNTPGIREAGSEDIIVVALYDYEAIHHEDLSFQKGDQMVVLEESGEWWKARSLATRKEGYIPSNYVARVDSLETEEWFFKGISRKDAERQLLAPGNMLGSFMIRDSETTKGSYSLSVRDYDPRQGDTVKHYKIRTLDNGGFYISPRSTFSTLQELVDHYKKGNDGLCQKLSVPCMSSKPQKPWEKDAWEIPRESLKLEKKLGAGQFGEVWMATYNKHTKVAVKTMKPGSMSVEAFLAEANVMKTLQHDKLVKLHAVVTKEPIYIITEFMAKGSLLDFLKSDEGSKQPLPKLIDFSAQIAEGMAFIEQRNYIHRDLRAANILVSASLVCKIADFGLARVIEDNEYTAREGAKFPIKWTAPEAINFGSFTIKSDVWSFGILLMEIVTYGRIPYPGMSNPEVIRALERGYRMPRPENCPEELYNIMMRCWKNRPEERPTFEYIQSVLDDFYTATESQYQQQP
M18AAP inhibitor: blocks P. falciparum M18 aspartyl aminopeptidase. recombinant PfM18AAP, H-Glu-NHMec fluorogenic cleavage. hit rate 1.2% among 290,000. inhibition, % at 7.35 µM;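 active = inhibition above the campaign mean inhibition over all tested compounds plus 3 SD, cut at about 28% in these data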;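 note: 0% = plate median of test compound wells and 100% = 2 mM ZnCl2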
RanGTP-Imp inh: disruptors of Ran-importin-beta complex formation – biochemical, FRET, CFP-Ran, YFP-importin-beta, homogeneous, primary screen; cell-free CFP-Ran/YFP-importin-beta FRET ratio; inhibition, % (concentration not given with the values); hit rate 1.1% among 300,000; AID 2216;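 active = more than half of the replicate wells show a fall in the fluorescence ratio signal beyond about 16%, limit read from the data, passing the limit was not always enough; inconclusive = exactly half of the replicate wells pass the set limit; inactive = fewer than half of replicates pass the limit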;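 note: 0% = DMSO wells and 100% = Ran loaded with GDP instead of GTP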
RBBP9 inhibitor: blocks human serine hydrolase RBBP9; recombinant RBBP9, FP-Rh probe fluorescence polarization; hit rate 0.2% among 220,000; O75884; inhibition, % at 7.94 µM;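 active = inhibition above the campaign mean of all tested compounds plus 3 SD, cut at about 14% in these data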;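 note: plate controls were DMSO wells with RBBP9 for no effect and wells lacking RBBP9 protein for full effect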
Target sequence (O75884 whole entry, looked up): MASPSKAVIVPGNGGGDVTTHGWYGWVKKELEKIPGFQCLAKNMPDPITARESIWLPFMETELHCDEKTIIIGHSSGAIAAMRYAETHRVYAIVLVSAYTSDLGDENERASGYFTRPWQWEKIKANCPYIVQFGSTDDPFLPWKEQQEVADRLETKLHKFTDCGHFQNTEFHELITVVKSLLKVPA
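Material: RBBP9 protein. Amount: RBBP9 at 2.5 µM in dispensed solution, before mixing. Schedule: 30 min then 45 min, 25 °C. Medium: Tris buffer pH 8.0, NaCl, Pluronic. Measured by: fluorescence polarization. Measure: percent inhibition from mP, scaled between DMSO and no-protein wells. Replication: one well per compound.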
Runt-CBFb FRET: inhibitors of human RUNX1 Runt domain binding to CBFb; Cerulean-Runt/Venus-CBFb FRET ratio 530/480, 1 h; inhibition, % at 20 µM; hit rate 0.46% among 220,000;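 active = inhibition over about 50% at 20 µM in the single-dose screen, limit read from the data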;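 note: 0% = DMSO wells and 100% = excess unlabeled CBFb competitor control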
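Buffer or medium: Tris pH 7.5 buffer with BSA. Assay system: Cerulean-labeled Runt domain protein. Amount: each fluorescent fusion protein 100 nM. Read-out basis: loss of energy transfer signal. Incubation: 1 h compound exposure, room temperature. Probe or stimulus: Venus-CBFb binding partner, 100 nM. Detection: FRET, excitation 422 nm, emission at 530 and 480 nm.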
Runt-SMMHC FRET: Runt domain-CBFb-SMMHC interaction inhibition; Q01196+Q13951; Cerulean-Runt/Venus-CBFb-SMMHC FRET ratio 530/480, 1 h; inhibition, % at 20 µM; hit rate 0.74% among 220,000;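 active = mean inhibition across duplicate retests at 20 µM reaching about 50%, limit read from the data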;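 note: 0% = DMSO wells and 100% = wells with excess untagged CBFb-SMMHC; inhibitors lower the FRET ratio by blocking Runt binding to CBFb-SMMHC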
Hck Nef conf: Hck-Nef kinase inhibition, confirmation. shares compounds with Hck-Nef inh. Recombinant Hck-YEEI:Nef, Z-Lyte FRET kinase assay. calls only at 10 µM. hit rate 28% among 1,300. AID 463188;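 active = average inhibition of at least 50%, with Z-scores no higher than 3 in both the phospho-tyrosine peptide and fluorescence counterscreens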
Active calls of the source: *; i = inactive; ? = inconclusive; . = no result shown; + = active, no number.

SMILES	Hck-Nef inh	M18AAP inhibitor	RanGTP-Imp inh	RBBP9 inhibitor	Runt-CBFb FRET	Runt-SMMHC FRET	Hck Nef conf
O=C(NC(=O)c1ccc(Cl)cc1)Nc1ccc(-c2cnco2)cc1	60*	2	-1	-8	-2	-1	i
CCc1c(C)nc(N2CCN(c3ccccc3F)CC2)[nH]c1=O	.	-12	3	.	.	.	.
COCCN(Cc1ccco1)C(=O)C1CCCN(c2ncnc3c2nc2n3CCCCC2)C1 (stereo unspecified)	.	10	-1	.	.	.	.
CCOc1cc(-c2nccc3cc(OC)c(OC)cc23)cc(OCC)c1OCC	.	2	-2	.	.	.	.
COC(=O)COc1ccc(NS(=O)(=O)c2cccc([N+](=O)[O-])c2)cc1	4	4	3	-6	3	1	.
CCCCNC(=O)C(=O)N/N=C/c1ccc(OCC(=O)Nc2cccc(OC)c2)c(OC)c1	71*	2	-2	-3	0	-3	+
CCCOc1ccc(C2C3=C(CCCC3=O)N(CC(=O)O)C3=C2C(=O)CCC3)cc1OCC	.	4	0	.	.	.	.
O=C(Nc1ccc(Cl)cc1)c1cc2nc(-c3ccco3)cc(C(F)(F)F)n2n1	2	-1	4	-6	-5	-23	.
NS(=O)(=O)Cc1noc2ccccc12	.	-3	0	.	.	.	.
O=C(Nc1ccc(N2CCCC2)cc1)C(c1ccccc1)c1ccccc1	59*	2	-4	-9	3	6	i
Cc1cccc(N2CC(C(=O)O)CC2=O)c1 (stereo unspecified)	0	4	-2	8	0	0	.
Cc1ccc(/C=N/Nc2ncnc3nc[nH]c23)cc1	93*	8	-1	-4	1	1	+
CCN(CC)CCN1C(=O)C(=O)/C(=C(/O)c2cccc(OC)c2)C1c1ccccn1 (stereo unspecified)	2	-9	43*	-5	1	-5	.
COc1cc(/C=C(/C#N)c2nc3ccccc3[nH]2)ccc1OCc1ccc(C(=O)O)o1	56*	-49	6	-2	50	63*	+
CC1=NNC(=O)/C1=C\c1cn(-c2ccccc2)nc1-c1cccs1	99*	45*	-3	-9	5	-11	+
O=c1c2c3c(sc2[nH]c(=S)n1Cc1ccco1)CCC3	81*	14	2	-8	17	-2	i
Cc1cc(C)c(C#N)c(SCc2nc3ccccc3[nH]2)n1	6	-6	19*	-5	4	13	.
O=C(CN1CC[n+]2c(-c3ccccc3)csc21)c1ccc(Br)cc1	67*	7	0	1	5	3	+
COc1cccc(/C=N/NC(=O)c2cnn(-c3ccccc3)c2N)c1	94*	-1	4	-1	1	-2	i
COc1ccc([N+](=O)[O-])cc1NC1CCN(C(=O)c2cccs2)CC1	.	4	0	.	.	.	.
O=C(c1cc(Cl)nc2ccccc12)N1CCc2ccccc2C1	12	-5	8	-6	1	2	.
CC(=O)Nc1nn(C)c2nc3cc(C)ccc3cc12	10	5	9	-3	-2	-8	.
CCN1C(=O)c2ccccc2S(=O)c2ccc(C(=O)NCc3ccc(OC)cc3)cc21 (stereo unspecified)	.	-1	4	.	.	.	.
Cc1cc(/C=C2\SC(=S)N(C)C2=O)c(C)n1-c1cccc(O)c1	-9	11	36*	-10	-15	-48	.
O=C1NC(C(=O)O)=CC(c2ccc([N+](=O)[O-])cc2)N1 (stereo unspecified)	-26	12	-1	2	38	14	.
SMILES	Hck-Nef inh	M18AAP inhibitor	RanGTP-Imp inh	RBBP9 inhibitor	Runt-CBFb FRET	Runt-SMMHC FRET	Hck Nef conf
O=c1[nH]c(=S)[nH]c(O)c1N=Nc1ccc(-c2ccccc2)cc1[N+](=O)[O-]	68*	0	-18	-4	-20	-23	i
CC1CCc2[nH]c3ccc(C(=O)O)cc3c2C1 (stereo unspecified)	.	19	?	.	.	.	.
CSc1nnc(C)c(=O)n1COC(=O)c1ccccc1	24	2	-1	-3	1	1	.
CC(=O)Nc1ccc(/C=N/NC(=O)c2cccc(S(=O)(=O)N3CCOCC3)c2)cc1	5	0	-1	-8	0	3	.
CC1CCCN(C(=O)CCS(=O)(=O)c2ccc3c(c2)NC(=O)C(C)S3)C1 (stereo unspecified)	.	20	-1	.	.	.	.
CSc1nsc(/C=C/Nc2ccc(F)cc2F)c1C#N	51*	6	.	-1	10	6	i
COC(=O)Cn1c(N)[n+](Cc2ccccc2)c2ccccc21	.	.	0	.	.	.	.
COc1cc(C2c3sc(=O)[nH]c3SC3C(=O)N(c4ccc(Br)cc4)C(=O)C32)ccc1O (stereo unspecified)	13	28*	-1	-6	22	1	.
COCCN=C1NN=C(c2ccc(NC(C)=O)cc2)CS1	19	28*	2	9	18	6	.
CCOC(=O)NCCOC(=O)Nc1ccc(Cl)cc1	58*	4	-2	2	2	-4	i
O=C(/C=C/c1ccc([N+](=O)[O-])cc1)c1cccs1	5	14	-3	-5	5	1	.
CS(=O)(=O)N(CC(=O)N/N=C/c1ccc(OCC(=O)N2CCOCC2)cc1)c1ccccc1Cl	129*	4	-5	4	-2	0	i
COC(=O)c1ccc2c(CCO)c[nH]c2c1	.	-7	-2	.	.	.	.
Cc1ccc(C)c(OCCC(=O)NCCc2ccc(F)cc2)c1	.	0	2	.	.	.	.
CCCCCCn1c(SCC(C)C)nc2c1c(=O)[nH]c(=O)n2C	1	-8	?	1	-7	-62	.
Cc1ccc2occ(C3NC(C(=O)O)CS3)c(=O)c2c1 (stereo unspecified)	83*	31*	-3	-3	6	5	+
COc1ccccc1CC(=O)c1ccc(OCc2ccccc2)cc1	.	.	2	.	.	.	.
CC(=O)/C(=C(/O)c1ccccc1)c1nc2ccccc2[nH]1	124*	10	5	-4	-2	3	+
Cc1nc(SCC(=O)Nc2ccc3c(c2)OCCO3)c2oc3ccccc3c2n1	81*	0	5	-7	-1	-5	i
COc1ccc(S(=O)(=O)NC(C)C(=O)NCc2ccc3c(c2)OCO3)cc1OC (stereo unspecified)	.	-8	1	.	.	.	.
N#C/C(=C\c1ccc(OC(=O)c2cccs2)cc1)c1nc2ccccc2[nH]1	57*	8	6	-4	0	-25	+
O=C(NC1CCC(=O)N(CCOc2ccccc2)CC1)OCc1ccccc1 (stereo unspecified)	.	-14	0	.	.	.	.
COc1ccc(OCC(=O)Nc2ccncc2)cc1	22	-6	0	1	0	-1	.
